An excerpt weighted towards active compounds, which were near 0.61% of everything screened.
E-selectin induc – E-selectin induction on HUVECs | P16581 | HUVEC E-selectin immunofluorescence imaging; normalized: neutral wells 0, TNF-alpha wells 100 | activation, % at 7.58 µM | 0.37% of 260,000 active | AID 686992;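 active means mean E-selectin-positive cell signal at least 10% of the positive control, reached in at least 60% of replicates, without over 20% cell loss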
Target sequence (P16581 whole entry, looked up): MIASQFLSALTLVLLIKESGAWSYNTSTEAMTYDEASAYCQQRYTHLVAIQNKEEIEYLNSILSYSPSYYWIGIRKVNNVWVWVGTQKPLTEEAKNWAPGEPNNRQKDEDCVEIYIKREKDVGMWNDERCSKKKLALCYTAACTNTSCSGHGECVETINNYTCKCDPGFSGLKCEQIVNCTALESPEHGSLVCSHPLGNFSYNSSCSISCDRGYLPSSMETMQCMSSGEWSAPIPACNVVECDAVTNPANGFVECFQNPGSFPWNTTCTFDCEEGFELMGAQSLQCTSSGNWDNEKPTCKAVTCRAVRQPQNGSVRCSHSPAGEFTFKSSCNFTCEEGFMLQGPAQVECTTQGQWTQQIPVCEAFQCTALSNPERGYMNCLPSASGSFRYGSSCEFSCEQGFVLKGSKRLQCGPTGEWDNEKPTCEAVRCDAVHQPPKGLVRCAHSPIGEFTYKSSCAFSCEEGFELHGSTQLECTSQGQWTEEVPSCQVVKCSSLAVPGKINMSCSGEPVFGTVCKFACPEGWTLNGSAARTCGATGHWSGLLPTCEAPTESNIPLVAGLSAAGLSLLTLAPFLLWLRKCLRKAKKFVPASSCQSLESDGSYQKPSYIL
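Test system: HUVEC | Signal: Immunofluorescence imaging | Read-out: Percent E-selectin-positive cells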
CFTR F508del cor – correctors of CFTR F508del function in bronchial epithelial cells; activity (quench increase), % at 7.58 µM; CFBE cells, YFP halide quenching; stimulated with forskolin plus potentiator P3; % fluorescence drop versus neutral controls; 0.36% of 350,000 active;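 active means mean added fluorescence quench of at least 8% versus neutral control, with both replicates also reaching 8%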;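 further: cells transiently co-express mutant CFTR-F508del with the halide-sensitive YFP; corrector assay measuring rescue of mutant channel to the surface after 24 h compound exposure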
XiGFP reactiv – activators of X-chromosome reactivation in mouse fibroblasts. XiGFP mouse fibroblasts, % GFP-positive cells imaging, 3 d; cells co-treated with 5-aza-dC sensitizer; scaled so ellipticine positive control = 100%. activation, % at 7.58 µM. AID 743238. 0.055% of 360,000 active;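 active means mean normalized replicate activation at least 10% and every replicate at or above 10%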
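System: 68-5-11 XiGFP fibroblast line; Timing: 3 days compound exposure; Compound dosing: one concentration, pinned; Benchmarks: positive control ellipticine, 6 µM final; Buffer or medium: DMEM containing 5-aza-dC.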
Each line names hits and unclear results; the compound was inactive in the other large screens.

C[C@H](NC(=O)C[C@H]1C[C@H]2c3cc(NC(=O)c4cccnc4)ccc3O[C@H]2[C@@H](CO)O1)c1ccccc1	none
O=[N+]([O-])c1ccc(/C=C/C2=NN(c3ccccc3)C(c3ccco3)C2)o1 (centres undefined)	CFTR F508del cor 16.1 (no result: E-selectin induc)
C[C@@H]1CN([C@H](C)CO)S(=O)(=O)c2ccc(-c3cncnc3)cc2O[C@H]1CN(C)C	none
CN1CCN(C(=O)C[C@@H]2CC[C@H]3[C@@H](COC[C@H](O)CN3C(=O)C3CCOCC3)O2)CC1	none
C[C@@H]1CN([C@@H](C)CO)C(=O)c2cccc(NS(=O)(=O)c3cn(C)cn3)c2O[C@H]1CN(C)Cc1ccncc1	E-selectin induc 53
CC(C)NC(=O)Nc1ccc2c(c1)CC(=O)N([C@H](C)CO)C[C@@H](C)[C@@H](CN(C)S(C)(=O)=O)O2	none (no result: E-selectin induc)
CNC(=O)C[C@H]1CC[C@@H]2[C@@H](COc3ccc(NC(=O)c4cnccn4)cc3C(=O)N2C)O1	none
CCn1c(SC(C)C(=O)NCC2CCCO2)nc2ccccc21 (centres undefined)	CFTR F508del cor 15
C[C@@H]1CN([C@H](C)CO)C(=O)Cc2cc(NC(=O)Cn3cnnn3)ccc2O[C@H]1CN(C)C(=O)Nc1ccc(C(F)(F)F)cc1	E-selectin induc 32
O=S(=O)(N[C@@H]1CC[C@H](CCn2cc(-c3cccnc3)nn2)O[C@@H]1CO)c1ccc(Cl)cc1	none
CCOC(=O)c1c(C)[nH]c(C)c1C(=O)COC(=O)/C=C/c1ccccc1[N+](=O)[O-]	none
O=C(c1ccccc1)N1CC[C@@H]2[C@H]1c1cc(C#CC3CCCCC3)ccc1N[C@@H]2CO	none (no result: E-selectin induc)
CN(C(=O)c1ccccc1C(=O)OCC(=O)Nc1ccc(S(N)(=O)=O)cc1)c1ccccc1	CFTR F508del cor 8.2 (no result: E-selectin induc)
C[C@H](CO)N1C[C@H](C)[C@H](CN(C)C(=O)Nc2ccc(C(F)(F)F)cc2)Oc2ccc(NC(=O)Cn3cnnn3)cc2CC1=O	E-selectin induc 41
COc1ccccc1NC(=S)N(Cc1ccco1)Cc1cc2ccc(C)c(C)c2[nH]c1=O	none (no result: CFTR F508del cor)
O=C(C1CCOCC1)N1C[C@H]2[C@@H](c3ccccc31)[C@H](CO)N2Cc1ccccc1Cl	none
COC(=O)c1[nH]c2c(c1C)C(=O)CC(c1cccc(OC)c1)C2 (centres undefined)	CFTR F508del cor 8.4
COc1ccc(S(=O)(=O)N(C)C[C@H]2Oc3ccc(NC(=O)CCCN(C)C)cc3C(=O)N([C@H](C)CO)C[C@@H]2C)cc1	none
C[C@H](CO)N1C[C@H](C)[C@@H](CN(C)C(=O)NC2CCCCC2)Oc2ccc(NC(=O)Nc3cccc4ccccc34)cc2C1=O	none
COc1ccc2c3c([nH]c2c1)[C@H](CO)N(C(=O)Nc1ccc(F)cc1)CC31CCN(S(=O)(=O)c2ccccc2)CC1	CFTR F508del cor 8.8
CCOc1ccccc1NC(=O)N1CCC(NC(=O)c2cccc(C)c2)CC1	none (no result: CFTR F508del cor, XiGFP reactiv)
COc1ccc(-c2ccnc(-c3ccncc3)n2)cc1	none
CN(C)c1ccc(NC(=O)CN2CCC(O)(c3ccccc3)CC2)cc1	none
COc1ccccc1-c1nnc(NC(=O)c2ccc(S(=O)(=O)N(C)CC3CCCO3)cc2)o1 (centres undefined)	none
Cc1cc2oc(C(=O)NCCc3ccc(S(N)(=O)=O)cc3)cc(=O)c2cc1C	none (no result: E-selectin induc)
C[C@H]1CN([C@@H](C)CO)C(=O)c2cc(NC(=O)Nc3ccc(F)cc3)ccc2O[C@H]1CN(C)S(=O)(=O)c1cccs1	E-selectin induc 26.5
C[C@@H]1CN([C@@H](C)CO)S(=O)(=O)c2ccc(C#C[C@@H](C)O)cc2O[C@@H]1CN(C)C	none
CCCC(=O)Nc1ccc2c(c1)C(=O)N(C)[C@H]1CC[C@H](CC(=O)NCC3CC3)O[C@@H]1CO2	none
CCC(=O)N(C)C[C@H]1Oc2cc(C#Cc3ccccc3)ccc2S(=O)(=O)N([C@H](C)CO)C[C@@H]1C	none
COC(CN(C)C(=O)c1ccc(CS(=O)(=O)c2ccccc2C)o1)OC	E-selectin induc 49
OCCN1CCN(c2nc(-c3ccccc3)c3cc(Br)ccc3n2)CC1	none
C[C@H]1CCCCO[C@@H](CN(C)C(=O)Nc2ccc(F)cc2)[C@@H](C)CN([C@@H](C)CO)C(=O)c2cc(NS(=O)(=O)c3ccccc3)ccc2O1	none
O=C(NCCc1ccccc1)C1C(=O)Nc2ccccc2C(=O)N1C1CCCCC1 (centres undefined)	E-selectin induc 207

Screens (PubChem)
